Assay results collected from several papers.
Protocols differ between the studies behind these lines.
Cell line: MCF7
Effect on: cell growth or viability

COc1cc(CNC(=O)C[C@H](C)CCC=C(C)C)ccc1OCc1cn(-c2ccc(Cl)cc2)nn1
inhibition (SRB; 10 µM): 34%

COc1cc(C(CC(=O)c2ccc(Cl)cc2)NCCc2ccc(O)c(O)c2)ccc1O (stereo not drawn)
TGI (MTT): 3.05 µM

CC/C(=C(\c1ccccc1)c1ccc(OCCN(C)C)cc1)c1ccccc1
EC90 (ATP luminescence; 72 h): 32.2 µM

CC(C)c1cnn2c(NCc3ccccc3)cc(NC[C@H]3CCNC[C@@H]3O)nc12
inhibition (0.1 µM, 9 days): ~50%

CCCCCCCCCCCCNC(=O)NCCCC[C@H](NS(C)(=O)=O)C(=O)N[C@H](C)C(=O)N[C@@H](CCCNC(=N)N)C(N)=O
EC50 (MTT; 72 h): 69.2 to 78.9 µM

COc1ccc(C(=O)/C=C/c2ccc(Cl)c(Cl)c2)cc1S(N)(=O)=O
inhibition (SRB; 10 µM): 149%

COc1cccc2c1C(=O)c1c(O)c3c(c(O)c1C2=O)C[C@@](O)(C(=O)CO)C[C@@H]3O[C@H]1C[C@H](N)[C@H](O)[C@H](C)O1
IC50 (SRB): 0.18 µM

COc1ccc(C(=O)/C=C/c2c(F)cccc2Cl)cc1S(N)(=O)=O
inhibition (SRB; 10 µM): 105%

CCCCCCCCCCCCNC(=S)NCCCC[C@H](NS(C)(=O)=O)C(=O)N[C@@H](C)C(=O)N[C@@H](CCCNC(=N)N)C(N)=O
EC50 (MTT; 72 h): 63.7 to 84.3 µM

COc1ccc(C(=O)/C=C/c2ccccc2Cl)cc1S(N)(=O)=O
inhibition (SRB; 10 µM): 4%

COc1cc(C(CC(=O)c2ccc(C)cc2)NCCc2ccc(O)c(O)c2)ccc1O (stereo not drawn)
TGI (MTT): 10.1 µM

C[C@]12CC[C@@H]3c4ccc(O)cc4CC[C@H]3[C@@H]1CC[C@@H]2O
EC50 (ATP luminescence; 72 h): 22.5 µM

COc1cc(C(CC(=O)c2ccc(Br)cc2)NCCc2ccc(O)c(O)c2)ccc1O (stereo not drawn)
TGI (MTT): 0.4 µM

COc1ccc(Cc2nc(/N=C3\NC(=O)N(C)C3=O)n(C)c2Cc2ccc(O)cc2)cc1
EC50: 5.9 µM

COc1ccc(C(=O)/C=C/c2ccc3ccccc3c2)cc1S(N)(=O)=O
inhibition (SRB; 10 µM): 175%

COc1cc(C(CC(=O)c2ccc(C(C)(C)C)cc2)NCCc2ccc(O)c(O)c2)ccc1O (stereo not drawn)
TGI (MTT): 4.24 µM

COc1ccccc1/C=C/C(=O)c1ccc(OC)c(S(N)(=O)=O)c1
inhibition (SRB; 10 µM): 92%

C[C@@H](NC(=O)[C@H](CCCCNC(=O)C(F)(F)F)NS(C)(=O)=O)C(=O)N[C@@H](CCCNC(=N)N)C(N)=O
EC50 (MTT; 72 h): 47.6 to 62.8 µM
